Here are results for 48 sequences from the EternaBench riboswitch data.

This data set deals with MS2 coat protein. Put plainly: apparent Kd, MS2 coat protein; higher = weaker binding; RNA-MaP array; FMN 200 µM where present. A digest of the protocol:
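Designs on Illumina sequencing-chip clusters, transcribed by stalled E. coli RNA polymerase, were exposed to SNAP-549-labelled MS2 coat protein in doubling steps from 0.7 or 1.5 nM up to 3 µM, without and then with constant ligand. The buffer held 100 mM Tris-HCl pH 7.5, 80 mM KCl, 4 mM MgCl2, BSA, DTT, yeast tRNA and Tween-20. Apparent Kd values are medians of filtered per-cluster binding-curve fits to green signal normalised to red-channel RNA signal and control-cluster median Fmax.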

[1] abbreviates: designed as: ON switch for flavin mononucleotide, no ligand.
Where [2] appears, read: ligand present: flavin mononucleotide, designed as: ON switch for flavin mononucleotide.
Where [3] appears, read: designed as: OFF switch for flavin mononucleotide, no ligand.
Where [4] appears, read: ligand present: flavin mononucleotide, designed as: OFF switch for flavin mononucleotide.

“AGUCCGGAACAGAAGGACAUGAGGAUCACCCAUGUAGGAUAUGUUGUGCGGCGUUAGGGAGGUGCCUGCGUGUGGGCGGAUCUC”: the “apparent Kd” value under setting [1] was found to be 14.1 nM and the “apparent Kd” value under setting [2] was found to be 6.56 nM.
With “GCCCGGGCAAACAUGAGGAUCACCCAUGUGUUAUACUUAAUAUAGGAUAUGUUUAUACUUUUUGGGCAGAAGGAUGGCCCGGGC”, the “apparent Kd” value turned out to be 35.1 nM under setting [1] and 32.4 nM under setting [2].
On to “UGAAUGUGAGGAUAUGGUGAGUAGUGCCUAAGCGCUGCUCACCAGAAGGCACAUGAGGAUCACCCAUGUACUUG”, for which the “apparent Kd” value was 61.7 nM under setting [3] and 192 nM under setting [4].
For “GUAACUCAUGUAGGAUAUGCAUGGCGAAGCUACGCAGAAGGACAUGAGGAUCACCCAUGUUCUAGCGUCUGGAUACAGAUGCAA”, the “apparent Kd” value worked out at 85.7 nM under setting [3] and 327 nM under setting [4].
For “GCUGGACAAGGAUAUACAUAACGUGCUUCGGCACGAGAUCUACAUGAGGAUCACCCAUGUAGAAGGUGUCCAGC”, the “apparent Kd” value worked out at 14.8 nM under setting [3] and 29.2 nM under setting [4].
As to “AAGCUGGUAGGAUAUACUAGGGCAACUAAUGCGCCGAUAGGACAUGAGGAUCACCCAUGUAGAAGGGCCAGAAA”, the “apparent Kd” value is, setting by setting: under setting [3], 80.1 nM; under setting [4], 93.1 nM.
On to “UUCCUCUUUGUGAGGAUAUCGUCCGUUUUUUGUUACGAGAAGGCACAUGAGGAUCACCCAUGUUUUUUGUUUUU”, for which the “apparent Kd” value by setting is: under setting [3], 20.4 nM; under setting [4], 68.3 nM.
In the case of “AGUCAUACAGGAUAUACAUGAGGAUCACCCAUGUAAAUCCUACAUGGGUGAUCCUCAUGUAGAAGGGUAUGACA”, the “apparent Kd” value amounted to 11.7 nM under setting [3] and 10.4 nM under setting [4].
Regarding “ACUUCACAUGAGGAUCACCCAUGUCAGGCCGGACUAGGAUAUUAUCAUGCAGCGUAACAGUGAGAAGGAGUUGGAU”, the “apparent Kd” value was determined as 91.2 nM under setting [1] and 89.3 nM under setting [2].
Taken in the same sequence, the figures for “GGGUACAUCGGAGGAUAUCAUGUAAACACAUGAGGAUCACCCAUGUCGAUGGAGACAUCGGAGAUUGAGAAGGCCGAUGUACCG” were 111 nM and 7.62 nM.
Consider “AAACCUAUAGGAUAUACAUGAGGAUCACCCAUGUUGCGAUUUUUUAGGUAACAGAUCCGUAGAAGGGUAGGGCA”, for which the “apparent Kd” value runs as follows: under setting [3], 29.7 nM; under setting [4], 46.9 nM.
Turning to “ACAAAUGGAGGAUAUACAUGAGGAUCACCCAUGUUUAUCCUACAUAUGUGAUAAUCAUGUAGAAGGCCAUAUGA”, the “apparent Kd” value is, setting by setting: under setting [3], 16.5 nM; under setting [4], 12.5 nM.
Regarding “UUUAAUUUGUAGAAGGACGACUAUUAAUAUUUCGUAGGAUAUACUAUUUACAUGAGGAUCACCCAUGUUUAAAUGGAACAAUGU”, the “apparent Kd” value reads like this: under setting [3], 8.35 nM; under setting [4], 12.4 nM.
With “GAUUAACAUGAGGAUCACCCAUGUGAGGAUAUGGAAUGGCUCACUUUUCGAUUCCCGUCUAGAAGGCACAUCUU”, the “apparent Kd” value reads like this: under setting [3], 54.6 nM; under setting [4], 53.3 nM.
As for “UUCAUCAGUGAAGGAUAUCUAUGUCCAACAUGAGGAUCACCCAUGUUGAGGAUUACCUAUGUGUAGGAGAAGGUCAAUAUAACU”, the “apparent Kd” value by setting is: under setting [1], 6.79 nM; under setting [2], 6.1 nM.
As to “UUAAAUCAUGUAGGAUAUGCAUGGCGAAGCUACGCAGAAGGACAUGAGGAUCACCCAUGUUCUGGCUACCGAGUACGGUGGCAA”, the “apparent Kd” value runs as follows: under setting [3], 20.5 nM; under setting [4], 81.2 nM.
“AGUUAAUAUCGAGGAUAUGUCUAGACACAUGAGGAUCACCCAUGUAUGUGUAUAGAAGGCGAUAUUAACAGCAUGUUACAUGCU”: the “apparent Kd” value was 42.9 nM under setting [1] and 16.4 nM under setting [2].
On to “AAUUUACAGACAGGAUAUACAUGAGGAUCACCCAUGUAAUCAUAUGAUAUUUUUUUUGUAUGAGUGUAGAAGGGUCAAAUAAAA”, for which the “apparent Kd” value runs as follows: under setting [3], 13.5 nM; under setting [4], 10.6 nM.
Taken in the same sequence, the figures for “AGUCCACAUGAGGAUCACCCAUGUGAGGAUAUCGAUGUCCCAGGGCGGGUGCGGGACUCGAGAAGGCACUAGGU” were 34.5 nM and 110 nM.
For “CUUGUGUAAGGAUAUCGAGUAGAACGCUCGAGUUCUGAGCUCGAGAAGGUACAUGAGGAUCACCCAUGUUAAAA”, the “apparent Kd” value turned out to be 40.1 nM under setting [3] and 66.2 nM under setting [4].
Turning to “UAGGGAGGAGGGAGGGAGACAUGAGGAUCACCCAUGUAAUGUCAGGAUAUUCUCAUAUUAUAUUAGGAGAAGGGAUACAUAUCU”, the “apparent Kd” value under setting [3] came to 49.7 nM and the “apparent Kd” value under setting [4] amounted to 24.7 nM.
On to “GUUAAACAUGAGGAUCACCCAUGUAAGGAUAUGCUGCGGUCGCGAUGAAGUGACUGCAGCAGAAGGUACAAUUG”, for which the “apparent Kd” value was 109 nM under setting [3] and 75.9 nM under setting [4].
Take “UAAUAUUUAUGAUAUUAUUACAGUAGAAGGCUAUACAUGUGGAUACAUGAGGAUCACCCAUGUAUAGAGGAUAUAUACAUAUAU”: the “apparent Kd” value stood at 964 nM under setting [3] and 351 nM under setting [4].
As to “GAGCCUAAUGAGAAGGUGUGUAUAAAUUAUAUACAAGGAUAUCGGUCGAGCGUGUUGACAUGAGGAUCACCCAUGUUGAGGCUU”, the “apparent Kd” value amounted to 7.86 nM under setting [1] and 5.29 nM under setting [2].
Taken in the same sequence, the figures for “AACGCCAGUGAGAAGGCAUGUUCACAUGAGGAUCACCCAUGUAUACUCAUGAGGAUAUCAAAUGCGGACCAAAAUAAAAUAAGA” were 464 nM and 26.6 nM.
As to “UAUAUAUAGUAAGGAUAUGUAUUUAUUUCAUAAACAGAAGGUACUGACAUGAGGAUCACCCAUGUUUUAGUGUGGGCAUGUAGA”, the “apparent Kd” value runs as follows: under setting [3], 81.8 nM; under setting [4], 121 nM.
Consider “CGUAGGAUCCAGAAGGCAUGUACAUGAGGAUCACCCAUGUCGAUAGACAUGAGGAUAUGGAUCCUACGAAAAGUGCGAAAGCAC”, for which the “apparent Kd” value amounted to 17.1 nM under setting [1] and 5.16 nM under setting [2].
In the case of “UGGAUGGUAUGAGGAUAUGCGCGCGAAACGUGCGCAGAAGGCAUGUCAAUAGACAUGAGGAUCACCCAUGUAUUAUCCAUCCAA”, the “apparent Kd” value reads like this: under setting [1], 140 nM; under setting [2], 12.5 nM.
On the same counts, the results for “GACAUGAGGAUCACCCAUGUCCCUCCAGAAGGCUGGCGCGCGAAACCGAUCUCGGUUCCGGGCACAGAGGAUAUGGGCGGUUGG” are 198 nM and 26.1 nM.
For “UGAUCGAGAGAUCUUAGAUUCUGGUAGGAUAUACAACAGUUGCGCUUUACAUGAGGAUCACCCAUGUAGAAGGACUAGAGUCUA”, the “apparent Kd” value is, setting by setting: under setting [3], 7.55 nM; under setting [4], 8.78 nM.
“AAGAUGCGGAUAGGAUAUGGAAAUAAAUAAAGACCAGAAGGAUUGGUCACACAACAUGAGGAUCACCCAUGUGUGUGUUGUGAA”: the “apparent Kd” value turned out to be 13.9 nM under setting [3] and 10.6 nM under setting [4].
In the case of “GGACGUCACAUGAACAUGAGGAUCACCCAUGUAAAUUCUCAUGAGGAUAUGGAACCUAAUUGGUUCCAGAAGGCGUGGACGUCC”, the “apparent Kd” value was 849 nM under setting [1] and 489 nM under setting [2].
As for “AAAUAGUCAGGAUAUACAUGAGGAUCACCCAUGUAAACUUUUAGUUUAAUUUGAAUGUGUAGAAGGGACAUUAA”, the “apparent Kd” value reads like this: under setting [3], 28.1 nM; under setting [4], 33 nM.
Taken in the same sequence, the figures for “CUUGAAUAAGUGAGGAUAUACUGUUAGUAAUGAUUGUAGAAGGUACAUGAGGAUCACCCAUGUUUAUUCAUAAU” were 18.2 nM and 18.3 nM.
With “CCGGGACAUGAGGAUCACCCAUGUUUCGUUUAUAGUAAAGCACAGGAUAUGAUGAAACAGGUUUCUCAGAAGGGUGUUCCGAAA”, the “apparent Kd” value under setting [1] was found to be 63.2 nM and the “apparent Kd” value under setting [2] turned out to be 67.8 nM.
In the case of “CCUUUGUCAGGAUAUCGAAAAGGGAGGCCAAAAGCCUCCGGUGAGAAGGGACAUGAGGAUCACCCAUGUGAAAA”, the “apparent Kd” value was 46.4 nM under setting [3] and 159 nM under setting [4].
“ACAUGUAAUACAGGAUAUGUUAUACAUUAAUCAAUCAGUUAUUAUGAUUAUACAGAAGGGUAUACAUGAGGAUCACCCAUGUUA”: the “apparent Kd” value is, setting by setting: under setting [3], 19.7 nM; under setting [4], 26.2 nM.
As for “AAAAAAUAAGGAUAUACAUUUCGGGAAAUUUUUACAAAAAAACAUGAGGAUCACCCAUGUAGAAGGUAUAAAAA”, the “apparent Kd” value turned out to be 23.2 nM under setting [3] and 20.1 nM under setting [4].
Turning to “AAUAUAAAGAGCUGGUAAACUCAAACAUGAGGAUCACCCAUGUAGGAUAUCAGCACGAUAAGUGCUGAGAAGGACAUCCAGCUC”, the “apparent Kd” value by setting is: under setting [3], 15.9 nM; under setting [4], 15.4 nM.
For “UUGGACGUCGUAGGAUAUGUAGGAUAUUCCUACAUGAGGAUCACCCAUGUUGACAUGGAAGAAGGACAGAAGGACGGUGUCCAU”, the “apparent Kd” value runs as follows: under setting [1], 241 nM; under setting [2], 4.54 nM.
Consider “GCCGAAAGUGUGAGGAUAUACCUAUGGAAACAUAGGUAGAAGGCACAUGAGGAUCACCCAUGUUCCUCAUCGGC”, for which the “apparent Kd” value runs as follows: under setting [3], 123 nM; under setting [4], 623 nM.
“GGACGACACAUUAACAUGAGGAUCACCCAUGUCUCUUGACAUGAGGAUAUGGAUCCUAAUUGGAUCCAGAAGGCAUGGUCGUCC”: the “apparent Kd” value under setting [1] is 1130 nM and the “apparent Kd” value under setting [2] turned out to be 93.5 nM.
As to “AUAUAUAUUUAGAAGGACAUGAGGAUCACCCAUGUCGCUGGGCCCGGGAAACCGGGCCCGGCCAUGUAGGAUAUAGAUAUAUAU”, the “apparent Kd” value by setting is: under setting [3], 6.72 nM; under setting [4], 9.5 nM.
For “GGCAGUCCGACACAGGAUAUGGGUAACGAAACAUGAGGAUCACCCAUGUGGAAACAUCGGGUUGCCUAGAAGGGUGGAAAGAUUG”, the “apparent Kd” value runs as follows: under setting [1], 117 nM; under setting [2], 32.1 nM.
Regarding “AUCAUCUCGUCAGGAUAUACGUCACUGCGUCAGCAGUGUGGUAAGAUCACAUGAGGAUCACCCAUGUAGAAGGGACGAGCUGAU”, the “apparent Kd” value by setting is: under setting [3], 14.4 nM; under setting [4], 226 nM.
As for “CAGUACUGAGGAUAUACAUGAGGAUCACCCAUGUGAACCAGCUAGGAAACUAGCAAAGGUAGAAGGCAGUACUG”, the “apparent Kd” value runs as follows: under setting [3], 21.3 nM; under setting [4], 259 nM.
Regarding “GUCGUGCGGCUUUGCUGUACGAGUACAUGAGGAUCACCCAUGUAGGAUAUGGUUCGUUUUGCGUGCCAGAAGGGCGUGCGUUGU”, the “apparent Kd” value reads like this: under setting [3], 25.5 nM; under setting [4], 24.8 nM.
As to “CAUGAUCAUGUAGGAUAUAUACUGGAAUACAGUAUAGAAGGACAUGAGGAUCACCCAUGUUAUGUGCCUCCAAGUAAGAUCAUG”, the “apparent Kd” value came out at 18.5 nM under setting [3] and 24.7 nM under setting [4].

In general, apparent Kd refers to a dissociation constant that holds for the conditions of the assay.
